These results are taken from ChEMBL document CHEMBL4513216, “Probing the Open Global Health Chemical Diversity Library for Multistage-Active Starting Points for Next-Generation Antimalarials” (ACS Infect Dis, 2020).

The data set can be described thus: Toxicity liver stage against HepG2, at 10uM. The format is cell-based. Set-up: test concentration 10 uM, cell line HepG2-A16-CD81EGFP. The conditions noted are these: human, HepG2-A16-CD81EGFP cells; read-out: INHIBITION
Put shortly:
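Uninfected HepG2-A16-CD81EGFP cells, 3 × 10^3 per well, 1536-well, plated on prespotted compound at 10 μM final, parasite-free screening media added to match infected plates; puromycin 10 μM positive, DMSO 0.5% negative; run in parallel with 48 h PbLuc assay at 37 °C, 5% CO2; viability by CellTiter-Glo luminescence, normalized to controls.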
On to `CCn1cc(C(=O)Nc2ccccc2C(=O)OC)cn1`, for which the cytotoxicity at 10 µM was -7.25%. Regarding `COC(=O)CC(c1cccc(OC(F)F)c1)c1oc(C)cc(=O)c1O` (configuration not stated), the cytotoxicity at 10 µM was -9.11%. In the case of `O=S(=O)(Cc1ccccc1Cl)N1CCC2(CC1)OCCS2`, the cytotoxicity at 10 µM worked out at 0.649%. With `Cn1c(C(=O)NC2CC2)nc2c1CCN(c1ncccn1)C2`, the cytotoxicity at 10 µM was -4.75%. The value for `Cn1cc(CN2CCc3ncn(C)c3C2COCc2ccccc2)cn1` (configuration not stated) was 9.19%.

With `CC(NC(=O)OC(C)(C)C)c1nnc(S(=O)(=O)Cc2ccccc2Cl)o1` (configuration not stated), the cytotoxicity at 10 µM is 0.935%. The value for `CCc1c(C)n(CCC#N)c2nc3ccccc3n2c1=O` was 2.73%; that for `CC(C)n1[nH]c(=O)c2c1NC(=O)CSC2c1cccc(OCC(N)=O)c1` (configuration not stated) was 8.46%; that for `CC1=Nc2c(c(O)nn2C(C)C)C(c2cnn(C)c2)S1` (configuration not stated) was 10.8%. `Cn1c(C(F)(F)F)nn(CCNC(=O)c2cnc3ccccc3n2)c1=O`: the cytotoxicity at 10 µM was -20%.

In the case of `CCN1CCN(C(=O)C(C)n2cc(Br)cn2)CC1` (configuration not stated), the cytotoxicity at 10 µM is 6.39%.

Take `CCS(=O)(=O)N1CCCCC1c1nc(CC(C)C)no1` (configuration not stated): the cytotoxicity at 10 µM turned out to be 0.253%. As to `Cc1nn(C)c2c(N3CCN(C)CC3)nc(C3CC3)nc12`, the cytotoxicity at 10 µM is -5.2%.

Turning to `CCc1ccccc1NC(=O)c1cnn(C)c1C`, the cytotoxicity at 10 µM is -2.52%.

For `Cc1cc(NC2CC3(CCN(Cc4ncccc4F)C3)C2)ncn1` (configuration not stated), the cytotoxicity at 10 µM came out at 0.0666%.

For `Cc1nccn1[C@@H]1CC[C@@H](NC(=O)CCOc2ccccc2)[C@H]1O`, the cytotoxicity at 10 µM was -12.7%. The value for `Fc1ccccc1CN1CCC[C@H](Cn2nnc(-c3cccs3)n2)C1` was -0.152%; that for `CNc1cncc(C2CCCN2C(=O)CCn2ccnc2C(C)C)n1` (configuration not stated) was 3.36%.

Turning to `Cc1nc(Nc2nnc(C)s2)cc(C2CCCN2C)n1` (configuration not stated), the cytotoxicity at 10 µM is 8.67%.

For the molecule `CC(=O)N1CCCC1c1nccc(C)n1` (configuration not stated), the cytotoxicity at 10 µM was 1.31%. Take `CS(=O)(=O)N1CC2(CCN(CC3CC3)C2)Cc2ccccc21` (configuration not stated): the cytotoxicity at 10 µM was -1.93%. Consider `O=C(c1ccc(Cl)s1)N1CCC2(CNS(=O)(=O)c3cnccc3O2)C1` (configuration not stated), for which the cytotoxicity at 10 µM is 15.5%. On to `CC(C)(C)OC(=O)N1CCCN(c2nnc(Br)s2)CC1`, for which the cytotoxicity at 10 µM is 10.5%.

Regarding `CN(CCOc1cccc(F)c1)CC(=O)Nc1ccncc1`, the cytotoxicity at 10 µM is 9.16%. Consider `CC(c1ccco1)N(C(=O)CNc1ccc(C#N)cc1)C1CC1` (configuration not stated), for which the cytotoxicity at 10 µM is 7.79%. Consider `COc1ccncc1NCc1cscn1`, for which the cytotoxicity at 10 µM was 6.44%. As to `Cc1ccccc1C(C)NC(=O)CN1CCN(Cc2ccc(Cl)s2)CC1` (configuration not stated), the cytotoxicity at 10 µM was 10.8%.

As for `CC(=O)N1CCC(C(=O)N(CC(F)F)c2cccc(Cl)c2)CC1`, the cytotoxicity at 10 µM was determined as 5.71%.

`COc1ccc(-c2nnc(C(C)N3CCOC(C)(C)C3)o2)cc1` (configuration not stated): the cytotoxicity at 10 µM was 2.62%. With `CCCN(CC1CC1)C(=O)Nc1ccc(N2CCSCC2)cc1C`, the cytotoxicity at 10 µM came out at 3.05%. Regarding `CCOCCOC(C)C(=O)NCc1ccc(N2CCCCC2)cc1` (configuration not stated), the cytotoxicity at 10 µM came out at 11.6%.

Turning to `O=C(CC1=CCCCC1)NCc1ccnc(OC2CCOCC2)c1`, the cytotoxicity at 10 µM is -0.103%.

As to `CCOC(=O)NCCC(=O)NCc1ccnc(Oc2ccc(F)cc2)c1`, the cytotoxicity at 10 µM came to 6.74%.

Take `COc1ncccc1CNCc1c(C(C)C)nn(C)c1Cl`: the cytotoxicity at 10 µM is -3.74%.

As for `O=C(CN1CCCCCC1=O)NCC1CCN(c2ccccc2)C1` (configuration not stated), the cytotoxicity at 10 µM was -6.5%. With `COc1cc(NC(=O)NC(C2CC2)C2CC2)ccc1N1CCOC1=O`, the cytotoxicity at 10 µM stood at 4.63%. The value for `CCn1cc(NC(=O)C2CCN(Cc3ccccc3)CC2)cn1` was 2.41%; that for `Cc1cnc(CN(C)C2CCN(Cc3sc(C)nc3C)C2)o1` (configuration not stated) was 3.45%; that for `O=C(Nc1nncs1)NC1CCCc2c1cnn2CCO` (configuration not stated) was -17.2%. With `CCc1noc(C(C)N(C)CC(=O)Nc2ccccc2Cl)n1` (configuration not stated), the cytotoxicity at 10 µM is -0.0195%. Take `COc1ccc(COCC(=O)NC2CCc3nc(C)cn3C2)cc1` (configuration not stated): the cytotoxicity at 10 µM came to 1.6%. Regarding `CSC(C)(C)CNC(=O)NC(c1nnc2n1CCC2)C(C)C` (configuration not stated), the cytotoxicity at 10 µM was -19.9%. Regarding `CCNC(=O)CN(CC)C(=O)c1cc(-c2cccc(Cl)c2)no1`, the cytotoxicity at 10 µM was -9.88%. In the case of `CCc1ncc2c(n1)CN(C(C)C(=O)N1CCOCC1)CC2` (configuration not stated), the cytotoxicity at 10 µM is -8.52%. On to `COCCN1CCC(Nc2ccc(C#N)cc2F)CC1`, for which the cytotoxicity at 10 µM was -3.68%. As to `COc1cc(I)c(Cl)cc1C(=O)N(C)CC(=O)NC(C)(C)C`, the cytotoxicity at 10 µM was 15.4%.

With `CN(Cc1nnc(C2CC2)n1C)S(=O)(=O)c1ccccc1F`, the cytotoxicity at 10 µM was determined as 16.8%. The value for `C[C@H](CCO)NS(=O)(=O)c1ccc(Br)cn1` was -8.63%; that for `Cn1ccc(C(=O)NCc2ccccc2Cn2ccnc2)cc1=O` was 9.42%; that for `CNC(=O)CN1CCC(NC(=O)CC(C)CCc2ccccc2)CC1` (configuration not stated) was 8.47%. For the molecule `CCCC(C)NC(=O)CCN1C(=O)CCc2cc(F)ccc21` (configuration not stated), the cytotoxicity at 10 µM amounted to 8.17%. With `Cc1nc(C2CCCN2C(=O)COCCOc2ccccc2)no1` (configuration not stated), the cytotoxicity at 10 µM was -5.82%. With `Cc1nc(CN2CCC(N(C)Cc3noc(C(C)C)n3)C2)cs1` (configuration not stated), the cytotoxicity at 10 µM is -14.1%. Turning to `COc1ccccc1CC(=O)NCCCN1CCCC1C(=O)N(C)C` (configuration not stated), the cytotoxicity at 10 µM was -13%. As to `O=C(CN(Cc1cccnc1)CC1CCCO1)Nc1ccc(F)cc1` (configuration not stated), the cytotoxicity at 10 µM is -10.7%.

Consider `CC(C)NC(=O)c1noc2c1CN(Cc1cnn(C)c1)CC2`, for which the cytotoxicity at 10 µM came to 6.59%. The value for `c1cnc(N2CCO[C@H]3[C@H](OCc4cccnc4)CC[C@@H]32)nc1` was -5.05%; that for `Cc1noc(C)c1CN1CC[C@H]2C[C@@H](c3ccncn3)O[C@@H]2C1` was -3.04%. `CCc1noc(CN(CCc2ccccc2)C2CCN(C)CC2)n1`: the cytotoxicity at 10 µM turned out to be 0.15%. For `O=C(CN1CCOC(c2ccc(Cl)c(Cl)c2)C1)NCc1ccco1` (configuration not stated), the cytotoxicity at 10 µM was -7.31%. Regarding `Cc1nc(-c2cccnc2)ncc1C(=O)N1CCCC(N(C)C)CC1` (configuration not stated), the cytotoxicity at 10 µM amounted to 9.81%. Regarding `Cc1ccc(C(C(=O)NCCN2CCCCCC2)N(C)C)cc1` (configuration not stated), the cytotoxicity at 10 µM is -3.12%.

Turning to `O=C(c1cc(Cl)ccc1OC1CCN(C2CCCC2)CC1)N1CC(O)C1`, the cytotoxicity at 10 µM is -16.2%.

In the case of `CCc1cn[nH]c1C1CCN(C(=O)c2cccc(O)c2C)CC1`, the cytotoxicity at 10 µM came to 2.28%. On to `Cc1noc(C)c1C(=O)N1CCCC(c2nccn2Cc2cscn2)C1` (configuration not stated), for which the cytotoxicity at 10 µM came to 2.11%.

With `CC(=O)N1CCc2c(nc(N(C)C)nc2N(C)CCCC2CCCO2)C1` (configuration not stated), the cytotoxicity at 10 µM amounted to 7.92%. The value for `O=C(O)[C@@H]1CN(CC2CCC2)C[C@H]1c1ccc(F)cc1` was -3.62%; that for `CN1CCN(Cc2ccccc2Cl)CC12CCC(=O)N(CC1CC1)CC2` (configuration not stated) was -3.94%. For `CN(Cc1nnc(C2CC2)n1C)C1CCN(Cc2nccn2C)C1` (configuration not stated), the cytotoxicity at 10 µM is -8.22%. On to `Cc1cnn(C2CCCN(C(=O)CCCc3ccccn3)C2)c1` (configuration not stated), for which the cytotoxicity at 10 µM is -11.2%. Regarding `CC(NC(=O)c1cccs1)C(=O)NCc1ccccn1` (configuration not stated), the cytotoxicity at 10 µM was -12.3%. For the molecule `O=C(NCCCN1CCCCCC1=O)c1n[nH]c(=O)c2ccccc12`, the cytotoxicity at 10 µM was -12.3%. For the molecule `CN(C)c1ccc(C(=O)N2CCN(CC(C)(C)O)CC2)nn1`, the cytotoxicity at 10 µM was -13.3%.

Take `Cc1ccc(OCCC(=O)N2CCOCC2c2ncon2)cc1C` (configuration not stated): the cytotoxicity at 10 µM was -11.9%. The value for `CN1N=C(C(=O)N2CCCC(n3ccnc3)C2)CCC1=O` (configuration not stated) was -13.2%. The value for `CN(Cc1ccccc1)CC(O)Cn1cnc2c(cnn2C)c1=O` (configuration not stated) was 1.53%.

As to `CC(C)c1nn(C)c(N2CCOCC2)c1CNCCS(C)(=O)=O`, the cytotoxicity at 10 µM was -8.36%. For the molecule `c1cnn(CC2CCCCN2Cc2cn3ccsc3n2)c1` (configuration not stated), the cytotoxicity at 10 µM is -7.08%.

Turning to `COc1cccc(COCC(=O)N2CCC(CC(N)=O)CC2)c1`, the cytotoxicity at 10 µM was -4.56%. Regarding `CCn1c(CN2CCN(CC(N)=O)CC2)nc2c(F)cccc21`, the cytotoxicity at 10 µM was -9.88%.

As for `CCOc1ccc(C#N)cc1NCC(=O)Nc1cc(F)ccc1F`, the cytotoxicity at 10 µM was -9.47%. For the molecule `CNC(=O)[C@@H]1CN(C(=O)C(C)C)C[C@H]1c1ccnc(N2CCCC2)n1`, the cytotoxicity at 10 µM turned out to be 0.791%. Turning to `CNC(=O)N1Cc2cc(F)ccc2C2(CCN(C)CC2)C1`, the cytotoxicity at 10 µM came to 0.595%.

Turning to `COc1ccc(-c2cnc(N(C)C)nc2C2CNCCO2)cc1` (configuration not stated), the cytotoxicity at 10 µM is -1.4%. `O=C(O)c1c(-c2ccoc2)ncc2c1CCN(C1CCOC1)C2` (configuration not stated): the cytotoxicity at 10 µM is 17%. The value for `CCc1ccc(CN2CCC3(CC2)NC(=O)CC3c2ccncc2)o1` (configuration not stated) was 1.83%; that for `CCCS(=O)(=O)N1CCC2(CN(c3cnn(C)c3)C(=O)CN2C)C1` (configuration not stated) was -10.7%; that for `c1ccc(CN2CCc3nnc(COc4ccccn4)n3CC2)nc1` was -2.1%. Turning to `Cc1noc(C)c1CN1CCC2(CC1)CC(Oc1cccnc1)CO2` (configuration not stated), the cytotoxicity at 10 µM turned out to be 17.8%. For `CN(C)C(=O)COC1COC2(CCN(c3cnccn3)CC2)C1` (configuration not stated), the cytotoxicity at 10 µM is -6.29%. As for `CN(C)Cc1cc(=O)n2c(n1)CN(S(=O)(=O)C1CC1)CCC2`, the cytotoxicity at 10 µM worked out at 4.53%. For `CN(C)CCN1CCCC12CCCN(Cc1ccoc1)C2` (configuration not stated), the cytotoxicity at 10 µM turned out to be 7.88%. Consider `CS(=O)(=O)N1C[C@H]2CCCN(Cc3ccsc3)[C@H]2C1`, for which the cytotoxicity at 10 µM came out at 6.43%. In the case of `O=C(NCc1ccco1)[C@H]1C[C@@H]2CCN(c3ccncn3)C[C@@H]2O1`, the cytotoxicity at 10 µM was -9.58%. As for `O=C(NCc1cccc(Cl)c1)C1=NOC2(CCNC2)C1` (configuration not stated), the cytotoxicity at 10 µM was -0.0606%. `O=C1[C@@H]2CCN(Cc3ccoc3)C[C@@H]2OCCN1c1ccccc1`: the cytotoxicity at 10 µM is -0.928%. The value for `Cc1oncc1C(=O)N1C[C@H]2CCCC(N(C)Cc3cccs3)[C@H]2C1` (some centres not stated) was 18.8%.
